From ChEMBL document CHEMBL4052819 (2017)
Converted amounts (≈) assume the structure as drawn. Non-standard residues stand in square brackets, D forms with d. Residues, ends and D or L forms follow the SMILES beside them. *: point of attachment. Heptanoyl = CCCCCCC(=O)*; Octanoyl = CCCCCCCC(=O)*; Dab = NCC[C@H](N)C(=O)O

Assays:
Escherichia coli [1] = assay: Antibacterial activity against Escherichia coli ATCC 25922 after 18 to 20 hrs by broth microdilution method; type: functional
How it was run: (§1)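 Broth microdilution in tryptic soy broth: 2-fold dilutions mixed 1:1 with ~1.5 × 10^5 CFU/mL inoculum, final 0.5–32 μg/mL; 37 °C, 18–20 h. MIC taken as lowest concentration giving no visible growth. At least three independent experiments, one replicate each.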

Pseudomonas aeruginosa [2] = assay: Antibacterial activity against Pseudomonas aeruginosa ATCC 27853 after 18 to 20 hrs by broth microdilution method; type: functional; how it was run: as §1
Acinetobacter baumannii [3] = assay: Potentiation of rifampicin-mediated antibacterial activity against Acinetobacter baumannii ATCC 19606 assessed as rifampicin MIC at 2 ug/ml by checkerboard method (reference value: 16 ug/ml); type: functional; conditions: ATCC 19606 = CIP 70.34 = JCM 6841
Klebsiella pneumoniae [4] = assay: Potentiation of rifampicin-mediated antibacterial activity against Klebsiella pneumoniae ATCC 13883 assessed as decrease in rifampicin MIC at 2 ug/ml by checkerboard method relative to control; type: functional
Enterococcus faecium [5] = assay: Antibacterial activity against Enterococcus faecium ATCC 19434 after 18 to 20 hrs by broth microdilution method; type: functional; how it was run: as §1
Staphylococcus aureus [6] = assay: Antibacterial activity against Staphylococcus aureus ATCC 29213 after 18 to 20 hrs by broth microdilution method; type: functional; how it was run: as §1
Acinetobacter baumannii [7] = assay: Potentiation of rifampicin-mediated antibacterial activity against Acinetobacter baumannii ATCC 19606 assessed as decrease in rifampicin MIC at 4 ug/ml by checkerboard method relative to control; type: functional, ATCC 19606 = CIP 70.34 = JCM 6841
Klebsiella pneumoniae [8] = assay: Antibacterial activity against Klebsiella pneumoniae ATCC 13883 after 18 to 20 hrs by broth microdilution method; type: functional
Klebsiella pneumoniae [9] = assay: Potentiation of rifampicin-mediated antibacterial activity against Klebsiella pneumoniae ATCC 13883 assessed as rifampicin MIC at 2 ug/ml by checkerboard method (reference value: 16 ug/ml); type: functional
Acinetobacter baumannii [10] = assay: Antibacterial activity against Acinetobacter baumannii ATCC 19606 after 18 to 20 hrs by broth microdilution method; type: functional; conditions: ATCC 19606 = CIP 70.34 = JCM 6841
Staphylococcus aureus [11] = assay: Antibacterial activity against methicillin-resistant Staphylococcus aureus ATCC 43300 after 18 to 20 hrs by broth microdilution method; type: functional
How it was run: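 Broth microdilution in tryptic soy broth: 2-fold dilutions mixed 1:1 with ~1.5 × 10^5 CFU/mL bacterial suspension in TSB, final 0.5–32 μg/mL, 37 °C for 18–20 h. MIC = lowest concentration with no visible growth. At least three independent experiments, one replicate each.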

Pseudomonas aeruginosa [12] = assay: Bactericidal activity against Pseudomonas aeruginosa ATCC 27853; type: functional; conditions: read-out: MBC99.9
How it was run: (§2)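 MBC from MIC plates at end point: 50 μL from each well with no visible growth plated on tryptic soy agar and counted. MBC taken as lowest concentration giving ≥99.9% fall in viable count relative to initial inoculum. Three independent experiments, one replicate each.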

Enterococcus faecium [13] = assay: Bactericidal activity against Enterococcus faecium ATCC 19434; type: functional; conditions: read-out: MBC99.9; how it was run: as §2
Staphylococcus aureus [14] = assay: Bactericidal activity against Staphylococcus aureus ATCC 29213; type: functional; conditions: read-out: MBC99.9; how it was run: as §2
Staphylococcus aureus [15] = assay: Bactericidal activity against methicillin-resistant Staphylococcus aureus ATCC 43300; type: functional; conditions: read-out: MBC99.9
How it was run: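 MBC taken at the end of the MIC test: 50 μL from each well without visible growth plated on tryptic soy agar. MBC = lowest concentration giving ≥99.9% reduction in viable cells relative to the initial inoculum. Three independent experiments, one replicate each.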

Klebsiella pneumoniae [16] = assay: Bactericidal activity against Klebsiella pneumoniae ATCC 13883; type: functional; conditions: read-out: MBC99.9; how it was run: as §2
Escherichia coli [17] = assay: Antibacterial activity against Escherichia coli ATCC 25922 after 18 to 20 hrs in presence of 95% serum by broth microdilution method; type: functional
How it was run: (§3)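 Same microdilution with human serum as medium: compound 2-fold diluted in 100% serum, mixed 1:1 with 90% serum holding ~1.5 × 10^5 CFU/mL, giving 95% serum and final 0.5–64 μg/mL. MIC read as no visible growth after incubation as for the broth test.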

Acinetobacter baumannii [18] = assay: Bactericidal activity against Acinetobacter baumannii ATCC 19606; type: functional; conditions: ATCC 19606 = CIP 70.34 = JCM 6841, read-out: MBC99.9; how it was run: as §2
Staphylococcus aureus [19] = assay: Antibacterial activity against Staphylococcus aureus ATCC 29213 after 18 to 20 hrs in presence of 95% serum by broth microdilution method; type: functional; how it was run: as §3
Escherichia coli [20] = assay: Bactericidal activity against Escherichia coli ATCC 25922; type: functional; conditions: read-out: MBC99.9; how it was run: as §2

| Structure (SMILES) | MIC (Escherichia coli [1]) [µg/mL] | MIC (Pseudomonas aeruginosa [2]) [µg/mL] | MIC (Acinetobacter baumannii [3]) [µg/mL] | fold change (FC) (Klebsiella pneumoniae [4]) | MIC (Enterococcus faecium [5]) [µg/mL] | MIC (Staphylococcus aureus [6]) [µg/mL] | fold change (FC) (Acinetobacter baumannii [7]) | MIC (Klebsiella pneumoniae [8]) [µg/mL] | MIC (Klebsiella pneumoniae [9]) [µg/mL] | MIC (Acinetobacter baumannii [10]) [µg/mL] | MIC (Staphylococcus aureus [11]) [µg/mL] | MBC (Pseudomonas aeruginosa [12]) [µg/mL] | MBC (Enterococcus faecium [13]) [µg/mL] | MBC (Staphylococcus aureus [14]) [µg/mL] | MBC (Staphylococcus aureus [15]) [µg/mL] | MBC (Klebsiella pneumoniae [16]) [µg/mL] | MIC (Escherichia coli [17]) [µg/mL] | MBC (Acinetobacter baumannii [18]) [µg/mL] | MIC (Staphylococcus aureus [19]) [µg/mL] | MBC (Escherichia coli [20]) [µg/mL] |
| --- | --- | --- | --- | --- | --- | --- | --- | --- | --- | --- | --- | --- | --- | --- | --- | --- | --- | --- | --- | --- |
| CCCCCCCC(=O)N[C@@H](CCN)C(=O)N[C@@H](CCN)C(=O)N[C@@H](CCN)C(=O)N[C@H](Cc1ccccc1)C(=O)N[C@@H](CC(C)C)C(=O)N[C@@H](CCN)C(=O)N[C@@H](C(=O)N[C@@H](CC(C)C)C(=O)N[C@@H](CCN)C(N)=O)C(C)C (Octanoyl-[Dab][Dab][Dab][dF]L[Dab][dV]L[Dab]-NH2) | > 32 | 16 to 32 (≈ 14.3 to 28.7 µM) | 0.0312 to 0.0625 | 256 | > 32 | ≥ 32 | 256 - 512 | > 32 | 0.0625 to 0.125 | > 32 | > 32 |  |  |  |  |  |  |  |  |  |
| CCCCCCC(=O)N[C@@H](CCN)C(=O)N[C@@H](Cc1ccccc1)C(=O)N[C@@H](CCN)C(=O)N[C@H](Cc1ccccc1)C(=O)N[C@@H](CC(C)C)C(=O)N[C@@H](CCN)C(=O)N[C@H](CC(C)C)C(=O)N[C@@H](CC(C)C)C(=O)N[C@@H](CO)C(N)=O (Heptanoyl-[Dab]F[Dab][dF]L[Dab][dL]LS-NH2) | 1 to 4 (≈ 0.869 to 3.48 µM) | 2 to 4 (≈ 1.74 to 3.48 µM) |  |  | 16 (≈ 13.9 µM) | 16 to 32 (≈ 13.9 to 27.8 µM) |  | 4 (≈ 3.48 µM) |  | 8 (≈ 6.95 µM) | 16 to 32 (≈ 13.9 to 27.8 µM) | 8 to 16 (≈ 6.95 to 13.9 µM) | 32 (≈ 27.8 µM) | 16 to 32 (≈ 13.9 to 27.8 µM) | 32 (≈ 27.8 µM) | 8 (≈ 6.95 µM) | 32 | 8 (≈ 6.95 µM) | 64 | 32 (≈ 27.8 µM) |
| CCCCCCC(=O)N[C@@H](CCN)C(=O)N[C@@H](Cc1ccccc1)C(=O)N[C@@H](CCN)C(=O)N[C@H](Cc1ccccc1)C(=O)N[C@@H](CC(C)C)C(=O)N[C@@H](CCN)C(=O)N[C@@H](C(=O)N[C@@H](CC(C)C)C(=O)N[C@@H](CO)C(N)=O)C(C)C (Heptanoyl-[Dab]F[Dab][dF]L[Dab][dV]LS-NH2) | 1 to 4 (≈ 0.88 to 3.52 µM) | 2 to 4 (≈ 1.76 to 3.52 µM) |  |  | > 32 | ≥ 32 |  | 8 (≈ 7.04 µM) |  | 32 (≈ 28.2 µM) | 32 (≈ 28.2 µM) |  |  |  |  |  |  |  |  |  |
| CCCCCCC(=O)N[C@@H](CCN)C(=O)N[C@H](C(=O)N[C@@H](CCN)C(=O)N[C@H](Cc1ccccc1)C(=O)N[C@@H](CC(C)C)C(=O)N[C@@H](CCN)C(=O)N[C@@H](C(=O)N[C@@H](CC(C)C)C(=O)N[C@@H](CO)C(N)=O)C(C)C)C(C)C (Heptanoyl-[Dab]V[Dab][dF]L[Dab][dV]LS-NH2) | 16 (≈ 14.7 µM) | 16 (≈ 14.7 µM) | 0.125 | 4096 | > 32 | > 32 | 256 - 512 | > 32 | 0.0156 | > 32 | > 32 |  |  |  |  |  |  |  |  |  |
| CCCCCCC(=O)N[C@@H](CCN)C(=O)N[C@H](C(=O)N[C@@H](CCN)C(=O)N[C@H](Cc1ccccc1)C(=O)N[C@@H](CC(C)C)C(=O)N[C@@H](CCN)C(=O)N[C@H](CC(C)C)C(=O)N[C@@H](CC(C)C)C(=O)N[C@@H](CO)C(N)=O)[C@@H](C)CC (Heptanoyl-[Dab]I[Dab][dF]L[Dab][dL]LS-NH2) | 1 to 4 (≈ 0.896 to 3.58 µM) | 2 to 4 (≈ 1.79 to 3.58 µM) |  |  | 8 to 16 (≈ 7.17 to 14.3 µM) | 16 to 32 (≈ 14.3 to 28.7 µM) |  | 4 (≈ 3.58 µM) |  | 8 to 16 (≈ 7.17 to 14.3 µM) | 16 (≈ 14.3 µM) | 8 to 16 (≈ 7.17 to 14.3 µM) | 16 (≈ 14.3 µM) | 16 to 32 (≈ 14.3 to 28.7 µM) | 16 to 32 (≈ 14.3 to 28.7 µM) | 8 (≈ 7.17 µM) | 16 | 16 (≈ 14.3 µM) | 32 | 16 (≈ 14.3 µM) |
